# The source made the active and inactive calls. The rule behind the calls is not given here.
# Columns and labels:
# Assay type in all cases: functional, organism-based
# Cryptococcus neoformans [1] = assay: Antifungal activity against Cryptococcus neoformans ATCC 90113 by modified NCCLS method
# In short: (§1)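 Broth microdilution following a modified NCCLS method. The inoculum was a subculture diluted in its incubation broth. Compounds were dissolved in DMSO, serially diluted in normal saline and tested in duplicate, at final concentrations starting at 50 µg/mL. Amphotericin B served as positive control, with media-only blanks. Turbidity was read at 630 nm before and after incubation. Percent growth was plotted against concentration to give IC50/MIC.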
# Candida albicans [2] = assay: Antifungal activity against Candida albicans ATCC 90028 by modified NCCLS method; in short: as §1
# Candida albicans [3] = assay: Antifungal activity against Candida albicans ATCC 90028 at 50 ug/mL by modified NCCLS method; in short: as §1
# Cryptococcus neoformans [4] = assay: Antifungal activity against Cryptococcus neoformans ATCC 90113 at 50 ug/mL by modified NCCLS method; in short: as §1
Structure (SMILES),IC50 (Cryptococcus neoformans [1]) [mg/L],MIC (Cryptococcus neoformans [1]) [mg/L],IC50 (Candida albicans [2]) [mg/L],MIC (Candida albicans [2]) [mg/L],Activity (Candida albicans [3]),Activity (Cryptococcus neoformans [4])
C[C@@H]1CC[C@H]2[C@@H](C)C(=O)O[C@@H]3O[C@@]4(C)CC[C@@H]1[C@]32OO4 [ARTEMISININ],2,50,8,50,–,–
"CO[C@H]1O[C@@H]2OC3(C)CC[C@H]4[C@H](C)CC[C@@H]([C@H]1C)[C@@]24OO3 (single isomer, unassigned) [ARTEMETHER]",0.6,25,–,–,inactive,–
C[C@H]1[C@@H](Oc2ccc(O)cc2)O[C@@H]2O[C@]3(C)CC[C@H]4[C@H](C)CC[C@@H]1[C@@]24OO3,0.087,–,–,–,inactive,inactive
CCO[C@@H]1O[C@@H]2O[C@]3(C)CC[C@H]4[C@H](C)CC[C@@H]([C@H]1C)[C@@]24OO3 [ALPHA-ARTEETHER],0.045,1.56,3,–,inactive,–
C=C1[C@@H](OCCO)O[C@@H]2O[C@]3(C)CC[C@H]4[C@H](C)CC[C@@H]1[C@@]24OO3,3,–,–,–,inactive,inactive
C[C@H]1[C@@H](O[C@H]2CC[C@H](O)CC2)O[C@@H]2O[C@]3(C)CC[C@H]4[C@H](C)CC[C@@H]1[C@@]24OO3,1,–,–,–,inactive,inactive
C[C@@H]1[C@H](O)[C@@H](C)/C=C/C=C/C=C/C=C/C=C/C=C/C=C/[C@H](O[C@@H]2O[C@H](C)[C@@H](O)[C@H](N)[C@@H]2O)C[C@@H]2O[C@](O)(C[C@@H](O)C[C@@H](O)[C@H](O)CC[C@@H](O)C[C@@H](O)CC(=O)O[C@H]1C)C[C@H](O)[C@H]2C(=O)O [AMPHOTERICIN B],0.35,0.625,0.1,0.15,–,–
CC1=CO[C@@H]2O[C@]3(C)CC[C@H]4[C@H](C)CC[C@@H]1[C@@]24O3,6,–,30,–,inactive,inactive
CCO[C@H]1O[C@@H]2O[C@@]3(C)CC[C@H]4[C@H](C)CC[C@@H]([C@H]1C)[C@@]24OO3 [ARTEMOTIL],0.085,3.13,15,50,–,–
C[C@H]1[C@@H](OCCCCO)O[C@@H]2O[C@]3(C)CC[C@H]4[C@H](C)CC[C@@H]1[C@@]24OO3,0.6,–,–,–,inactive,inactive
"C=C1C(=O)O[C@@H]2OC3(C)CC[C@H]4[C@H](C)CC[C@@H]1[C@@]24OO3 (single isomer, unassigned) [ARTEMISITENE]",0.045,–,–,–,inactive,inactive
C[C@H]1[C@@H](O[C@H]2CC[C@@H](O)CC2)O[C@@H]2O[C@]3(C)CC[C@H]4[C@H](C)CC[C@@H]1[C@@]24OO3,0.9,–,–,–,inactive,inactive
"C[C@H]1[C@@H](O)O[C@@H]2OC3(C)CC[C@H]4[C@H](C)CC[C@@H]1[C@@]24OO3 (single isomer, unassigned) [ARTENIMOL]",0.09,12.5,9,–,inactive,–
CO[C@@H]1O[C@@H]2O[C@]3(C)CC[C@H]4[C@H](C)CC[C@@H]([C@H]1C)[C@@]24OO3,1.5,–,–,–,inactive,inactive
C[C@H]1[C@@H](Oc2ccc(S)cc2)O[C@@H]2O[C@]3(C)CC[C@H]4[C@H](C)CC[C@@H]1[C@@]24OO3,0.31,–,–,–,inactive,inactive
CC1=CO[C@@H]2O[C@]3(C)CC[C@H]4[C@H](C)CC[C@@H]1[C@@]24OO3 [ANHYDRODIHYDROARTEMISININ],0.045,0.195,7,50,–,–

# Reference: ChEMBL document CHEMBL1141787, “Antifungal activity of artemisinin derivatives” (J Nat Prod, 2005)
